# Rows were chosen to be rich in hits. Some 3.1% of all compounds tested hit in one or more screens of this group.
# LEDGF integ inh = blockers of LEDGF/p75-dependent integrase strand transfer – biochemical, TR-FRET, high throughput, primary screen | inhibition, % at 3.7 µM | TR-FRET IN-LEDGF/p75 DNA integration, Eu/Cy5 | AID 743269, 2014 | HIV-1 integrase (with human LEDGF/p75) | 370,000 tested, 0.64% active;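 active = inhibition above the screen-wide mean plus 3 SD, cut at about 13% in these data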;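 note: signal is the Cy5 over europium emission ratio at 671 and 618 nm; 0% = plate median of compound wells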
# PRMT1 inh = PRMT1 methyltransferase inhibitors, primary screen, biochemical, fluorescence polarization. Protein arginine N-methyltransferase 1 (Homo sapiens), Q99873. recombinant PRMT1, activity-based probe fluorescence polarization. inhibition, % at 2.79 µM. 370,000 tested, 1.3% active. AID 652257, 2013;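 active = inhibition above about 21% made by adding two undisclosed values, limit read from the data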
# Target sequence (Q99873 whole entry, looked up): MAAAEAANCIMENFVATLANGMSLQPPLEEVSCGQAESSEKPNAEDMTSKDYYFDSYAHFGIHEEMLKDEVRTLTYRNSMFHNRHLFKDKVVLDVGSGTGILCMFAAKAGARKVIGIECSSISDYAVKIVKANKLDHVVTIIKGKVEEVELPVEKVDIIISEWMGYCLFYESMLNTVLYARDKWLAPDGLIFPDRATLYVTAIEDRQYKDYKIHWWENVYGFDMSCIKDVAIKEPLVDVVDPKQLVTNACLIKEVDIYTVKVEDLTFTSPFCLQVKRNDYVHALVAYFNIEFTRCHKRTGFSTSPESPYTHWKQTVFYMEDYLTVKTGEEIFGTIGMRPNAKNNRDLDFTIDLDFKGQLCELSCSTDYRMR
# UHRF1 MBD2 ctr = UHRF1 methylated DNA binding inhibitors, primary screen, counter-screen for MBD2 inhibitor project, biochemical, TR-FRET, human UHRF1, single concentration | inhibition, % at 4.4 µM | 370,000 tested, 0.75% active | UHRF1 binding to methylated oligo; in the data active = inhibition above about 21%;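 note: UHRF1 SRA domain binding a hemimethylated CpG hairpin DNA probe; 0% = median of test compound wells and 100% = reference inhibitor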
# MBD2 inh = inhibitors of MBD2 binding to methylated DNA, primary screen, biochemical, TR-FRET, DNA-binding domain, human | Methyl-CpG-binding domain protein 2 (Homo sapiens), Q9UBB5 | MBD2 binding to methylated oligonucleotide | inhibition, % at 4.4 µM | 370,000 tested, 0.31% active; in the data active = inhibition above about 13%
# RBBP9 inh = human RBBP9 inhibitors, primary screen, biochemical, fluorescence polarization, FP-Rh probe, HTS; Serine hydrolase RBBP9 (Homo sapiens), O75884; recombinant RBBP9; inhibition, % at 7.94 µM; 220,000 tested, 0.2% active; AID 1515, 2009;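 active = inhibition above the campaign mean of all tested compounds plus 3 SD, cut at about 14% in these data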;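 note: plate controls were DMSO wells with RBBP9 for no effect and wells lacking RBBP9 protein for full effect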
#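 Controls: DMSO-treated enzyme wells and wells lacking RBBP9 | Material: RBBP9 protein | Technique: Fluorescence polarization | Replication: Single well per compound, no replicates | Buffer or medium: Tris-NaCl-Pluronic buffer, pH 8.0 | Timing: 30 min compound preincubation, 45 min probe labeling, 25 °C | Read-out basis: Percent inhibition from mP, scaled between DMSO and no-protein wells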
# ABHD5 PLIN5 PPI = ABHD5-PLIN5 interaction inhibitors, primary screen, cell lysate, split luciferase complementation, luminescence; Perilipin-5 (Homo sapiens) + 1-acylglycerol-3-phosphate O-acyltransferase ABHD5 (Homo …; Split G. princeps luciferase complementation, 4 h; inhibition, % at 4 µM; 360,000 tested, 0.78% active; AID 602281, 2012;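 active = inhibition above the mean inhibition across every tested compound plus 3 SD, cut at about 22% in these data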;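 note: 0% = DMSO only wells and the 100% control is not disclosed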
# IN multimer up = HIV-1 IN multimer formation enhancers, counter-screen for LEDGF/p75 integration inhibitor project, biochemical, TR-FRET. 2,000 tested, 17% active. activation, % at 7.7 µM. shares compounds with LEDGF integ inh. TR-FRET HIV-1 integrase multimerization; in the data active = activation above about 8.9%
# TR-FRET interf = TR-FRET optical interference artefacts, confirmation, artefact control for LEDGF/p75-dependent integration inhibitor project, biochemical, HIV-1 IN multimerization; shares compounds with LEDGF integ inh; TR-FRET optical interference counterscreen; inhibition, % at 7.7 µM; 2,000 tested, under 10 active; AID 1053135, 2014;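 active = inhibition above the mean over all tested compounds plus 3 SD, which no compound reached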;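 note: 0% = integrase with antibodies and DMSO and 100% = antibodies without integrase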
# IN-LEDGF confirm = inhibitors of HIV-1 IN-LEDGF/p75 DNA integration, confirmation, biochemical, TR-FRET | shares compounds with LEDGF integ inh | TR-FRET LEDGF/p75-dependent HIV-1 integration | inhibition, % at 3.7 µM | 2,000 tested, 36% active | AID 1053136, 2014; in the data active = inhibition above about 14%
# * hit, by the source's call; . = not tested or not shown.
SMILES,LEDGF integ inh,PRMT1 inh,UHRF1 MBD2 ctr,MBD2 inh,RBBP9 inh,ABHD5 PLIN5 PPI,IN multimer up,TR-FRET interf,IN-LEDGF confirm
CN(C)c1ncnc2c1ncn2[C@H]1CN(Cc2cccnc2)C[C@@H](CO)O1,52*,1,-1,1,.,-2,-1,5,-6
CCOc1cc(C(=O)Nc2cccc3ncccc23)cc(OCC)c1OCC,16*,2,-1,0,-3,-5,1,-5,-1
COc1ccc(C2C(C#N)=C(N)OC3=C2C(=O)CC(C)(C)C3)cc1Cn1nc(C)c([N+](=O)[O-])c1C (stereo not drawn),14*,0,-2,-2,-9,-2,1,-6,-5
O=C(Nc1ccc(N2C(=O)CC(c3ccccc3)C2=O)c(Cl)c1)c1ccccn1 (stereo not drawn),-1,2,-1,-6,.,.,.,.,.
CC(C)(C)n1nc(C2CC2)c(Br)c1NC(=O)c1ccccc1Cl,2,-8,-1,0,.,.,.,.,.
CC(c1c[nH]c2ccccc12)c1cn(C)c2ccccc12 (stereo not drawn),2,5,-1,-6,.,.,.,.,.
COc1ccccc1CCn1cnc(-c2ccccc2F)c1CC(C)C,-1,9,-1,8,.,.,.,.,.
C/C(C=NNC(=O)CSc1nnc(-c2ccc(Cl)cc2)n1-c1ccc(C)cc1)=C\c1ccccc1,2,-2,-2,1,.,.,.,.,.
CC1=NN(c2cccc(C(=O)O)c2)C(=O)/C1=C\C=C/c1ccccc1,16*,-1,-1,-2,-3,20,7,-24,16*
O=c1cc(-c2ccccc2)[nH][nH]1,23*,0,-1,-5,-5,-36,-2,8,3
COc1ccc(NS(=O)(=O)c2ccc(Br)cc2)cn1,-3,4,2,-1,.,7,.,.,.
O=C(CCC(=O)c1ccccc1)Nc1ccccc1,14*,-4,3,1,.,-2,0,2,-1
CN(C)CCNC(=O)c1cc2c(s1)-c1ccc(Cl)cc1SC2,2,4,-4,-2,.,14,.,.,.
CCCCCCCCN1C(=O)[C@@H](CC(=O)NCc2ccc(OC)c(OC)c2)C[C@@]2(C(=O)OC)C1=C[C@H](COCc1ccccc1)O[C@@H]2C,1,-1,2,-4,.,.,.,.,.
CC(C)(C)OC(=O)N1CCC(C(=O)N[C@@H](Cc2ccccc2)C(=O)O)(c2ccccc2)CC1,18*,-2,-1,-3,-4,-1,2,-8,15*
Cc1ccc(CNC(=O)C2CCN(S(=O)(=O)c3c(C)noc3/C=C/N(C)C)CC2)cc1,8,-4,-3,-2,.,-6,.,.,.
COc1cccc(C2=NCCc3cc4c(cc32)OCO4)c1OC,8,-2,1,-2,-4,0,.,.,.
Cc1ccccc1N=Cc1cc2c(cc1O)OC(N)=C(C#N)C2c1ccccc1 (stereo not drawn),19*,0,-3,2,5,15,2,-10,35*
COc1ccc(C(=O)/C=C/c2ccc(N(C)C)cc2)c(OC)c1,-3,-13,-10,-2,-7,1,.,.,.
Oc1ccc(C=Nc2ccc(N3CCOCC3)cc2)c(O)c1,19*,3,-3,-3,5,-11,19*,-97,23*
